Drawing on ChEMBL document CHEMBL2440086 (Bioorg Med Chem, 2013), this text covers GI50, IC50 and inhibition for 13 compounds.

Structures are written as SMILES.

In one experiment the test system is SK-OV-3. In words: Cytotoxicity against human SKOV3 cells after 48 hrs by SRB assay. The settings on record: SK-OV-3, 48 h. It is filed as functional. In outline:
(§1)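 Cells in 5% FBS/RPMI1640 with 1% gentamicin, plated and grown 24 h, then given serial compound dilutions for 48 h. Fixed with trichloroacetic acid, stained with sulforhodamine B, read by optical density.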

Another experiment concerns NCI-H460. In words: Cytotoxicity against human NCI-H460 cells after 48 hrs by SRB assay. It is filed as functional. The settings on record: NCI-H460, 48 h. The gist of the method: as §1
The next experiment deals with DU-145. In words: Cytotoxicity against human DU145 cells after 48 hrs by SRB assay. It is filed as functional. The note with it: DU-145, 48 h. The gist of the method:
as §1

The nature of experiment [1]: Inhibition of bovine brain tubulin polymerization after 20 mins by turbidimetric analysis. Details: species or system Bos taurus. The gist of the method:
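Bovine brain tubulin 10 µM (1 mg/mL) in 0.8 M monosodium glutamate pH 6.6, 4% DMSO, with varying compound, preincubated 15 min at 30 °C. Chilled, GTP added to 0.4 mM, then temperature jumped 0→30 °C. Turbidity followed at 350 nm for 30 min.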

Experiment [2] concerns the target T1, Tubulin (Homo sapiens) (UniProt P68371+Q9H4B7+P0DPH7+P68366+Q13509+Q71U36+P04350+Q3ZCM7+P07437+P68363+Q9BQE3+Q6PEY2+Q13885+Q9BVA1+Q9BUF5). Description: Displacement of [3H]colchicine from tubulin (unknown origin) at 5 uM after 10 mins by scintillation counting analysis. Format: protein-complex assay. In outline:
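Mixtures: 1.0 µM tubulin, 5.0 µM [3H]colchicine, 5% DMSO, inhibitor 5.0 µM, with 1.0 M monosodium glutamate pH 6.6, 0.5 mg/mL BSA, 0.1 M glucose-1-phosphate, 1.0 mM MgCl2, 1.0 mM GTP. 10 min at 37 °C, stopped with ice-cold water, filtered on DEAE-cellulose, scintillation counted. Percent inhibition versus no-inhibitor control.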
A general note: Displacement assays read how much labelled ligand stays bound in the presence of the test substance.

Experiment [3] concerns the target T1, Tubulin (Homo sapiens). In words: Displacement of [3H]colchicine from tubulin (unknown origin) at 1 uM after 10 mins by scintillation counting analysis. Format: protein-complex assay. The gist of the method: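 Tubulin 1.0 µM incubated 10 min at 37 °C with 5.0 µM [3H]colchicine, 5% (v/v) DMSO and inhibitor at 1.0 µM, in 1.0 M monosodium glutamate pH 6.6, 0.5 mg/mL BSA, 0.1 M glucose-1-phosphate, 1.0 mM MgCl2, 1.0 mM GTP. Stopped with ice-cold water, DEAE-cellulose filter stacks, scintillation counting next day; percent inhibition versus no-inhibitor control.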

For the compound `COc1ccc2c(C(=O)c3cc(C(F)(F)F)cc(C(F)(F)F)c3)c(-c3ccc(OC)c(O)c3)[nH]c2c1`, the values for the GI50 in the experiment with SK-OV-3, in the experiment with NCI-H460 and in the experiment on DU-145 were 1.45 µM, 2.86 µM and 3.01 µM, respectively. In experiment [1], the midpoint of inhibition, the IC50, lay at 3.1 µM. Also, the inhibition at Tubulin (Homo sapiens) [2] was determined as 26%.
Consider `COc1ccc(/C=C\c2cc(OC)c(OC)c(OC)c2)cc1O` [COMBRETASTATIN A4], for which the GI50 in the experiment on SK-OV-3 is 0.00533 µM; in the experiment on NCI-H460, 0.00449 µM; in the experiment on DU-145, 0.00484 µM.
Consider `COc1ccc2c(C(=O)c3ccc(OC(F)(F)F)cc3)c(-c3ccc(OC)c(O)c3)[nH]c2c1`, for which the GI50 in the experiment with SK-OV-3 was 3.05 µM; in the experiment on NCI-H460 it was 2.35 µM; in the experiment on DU-145, 3.21 µM. Also, the IC50 in experiment [1] was above 20 µM.
With `COc1ccc(-c2[nH]c3cc(OC)c(OC)c(OC)c3c2C(=O)c2cc(OC)c(OC)c(OC)c2)cc1O`, the GI50 with SK-OV-3 was 25.1 µM; with NCI-H460 it was 41.8 µM; with DU-145, 28.3 µM. Also, in experiment [1], the IC50 was above 20 µM.
On to `COc1ccc2c(C(=O)c3ccc([N+](=O)[O-])cc3)c(-c3ccc(OC)c(O)c3)[nH]c2c1`, for which the GI50 with SK-OV-3 amounted to 21.1 µM; in the experiment with NCI-H460, 16.8 µM; in the experiment with DU-145 it was 8.16 µM. Besides, the IC50 in experiment [1] was above 20 µM.
Take `COc1ccc2c(C(=O)c3cc(F)c(F)c(F)c3)c(-c3ccc(OC)c(O)c3)[nH]c2c1`: the results for the GI50 in the experiment on SK-OV-3, in the experiment on NCI-H460 and in the experiment with DU-145 were 19.8 µM, 5.54 µM and 10 µM, respectively. Further, in experiment [1], the IC50 stood at 7.5 µM. The compound further displayed an inhibition on Tubulin (Homo sapiens) [2] of 26%.
In the case of `COc1ccc2c(C(=O)c3cccc(OC(F)(F)F)c3)c(-c3ccc(OC)c(O)c3)[nH]c2c1`, the GI50 is 0.283 µM with SK-OV-3, 3.57 µM in the experiment with NCI-H460 and 2.99 µM with DU-145. The IC50 in experiment [1] stood at 3.7 µM. The same compound came in with an inhibition on Tubulin (Homo sapiens) [2] of 19%.
Consider `COc1ccc(-c2[nH]c3cc(O)ccc3c2C(=O)c2cc(OC)c(OC)c(OC)c2)cc1O`, for which the results for the 50% growth inhibitory concentration (GI50) in the experiment on SK-OV-3, in the experiment with NCI-H460 and in the experiment with DU-145 were 2.17 µM, 2.91 µM and 3.4 µM, respectively. The IC50 in experiment [1] was above 20 µM.
As for `COc1ccc2c(C(=O)c3cc([N+](=O)[O-])cc([N+](=O)[O-])c3)c(-c3ccc(OC)c(O)c3)[nH]c2c1`, the GI50 in the experiment on SK-OV-3 stood at 4.35 µM; in the experiment with NCI-H460, 4.08 µM; in the experiment with DU-145, 5.52 µM. Further, the IC50 in experiment [1] is above 20 µM.
For the compound `COc1ccc2c(C(=O)c3ccc(F)cc3)c(-c3ccc(OC)c(O)c3)[nH]c2c1`, the GI50 in the experiment with SK-OV-3 amounted to 15 µM; in the experiment with NCI-H460, 49.6 µM; in the experiment with DU-145 it was 10 µM. Further, the IC50 in experiment [1] is above 20 µM.
For the compound `COc1ccc(-c2[nH]c3c(OC)c(OC)ccc3c2C(=O)c2cc(OC)c(OC)c(OC)c2)cc1O`, the inhibition worked out at 31% at Tubulin (Homo sapiens) [3] and 67% on Tubulin (Homo sapiens) [2]. The GI50 in the experiment on SK-OV-3 is 0.0119 µM; in the experiment with NCI-H460 it was 0.992 µM; in the experiment on DU-145 it was 0.0181 µM. In experiment [1], this compound yielded an IC50 of 1.1 µM.
On to `COc1ccc2c(C(=O)c3cccc([N+](=O)[O-])c3)c(-c3ccc(OC)c(O)c3)[nH]c2c1`, for which the results for the GI50 in the experiment with SK-OV-3, with NCI-H460 and in the experiment with DU-145 were 2.65 µM, 15.7 µM and 7.11 µM, respectively. This compound gave an IC50 in experiment [1] of 19 µM. Also, the inhibition on Tubulin (Homo sapiens) [2] was 21%.
On to `COc1ccc(-c2[nH]c3c(O)c(OC)ccc3c2C(=O)c2cc(OC)c(OC)c(OC)c2)cc1`, for which the inhibition came to 51% on Tubulin (Homo sapiens) [3] and 85% on Tubulin (Homo sapiens) [2]. The GI50 in the experiment with SK-OV-3 was found to be 0.264 µM; with NCI-H460, 0.177 µM; in the experiment on DU-145, 0.309 µM. 1 µM corresponded to half-maximal inhibition in experiment [1] (IC50).

A word on the GI50: it is the concentration giving 50% growth inhibition. By IC50 is commonly meant the midpoint of a concentration-inhibition curve. For orientation: inhibition means the drop in the measured response relative to a control, in per cent. A low value points to a response near the control.
